# Only some compounds are listed: those with a hit (about 1% of all), similar ones and a draw of the others.
# CAL PDZ FP-1: CAL PDZ peptide-binding inhibitors, primary screen, biochemical, fluorescence polarization, Cer-tagged CAL PDZ, HTS; 0.02% of 330,000 active; Golgi-associated PDZ and coiled-coil motif-containing protein (Homo sapiens), Q9HD26; inhibition, % at 20 µM; purified CAL PDZ, TMR-peptide fluorescence polarization, 1 h;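 active = highest replicate inhibition of at least 40%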;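 also: plate controls were DMSO neutral control wells for no effect and unlabeled competitor peptide control wells for full effect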
#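 System: purified tagged CAL PDZ domain construct (CerCALP). Schedule: 1 h incubation at room temperature before polarization reading. Medium: 25 mM sodium phosphate pH 7.4, 150 mM NaCl, TCEP, IgG, Thesit. Read-out: percent inhibition from loss of millipolarization. Measured by: FP readout, S and P plane fluorescence. Probe or stimulus: fluorescent TMR peptide probe.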
# PDI turbidity: inhibitors of human PDI, primary screen, biochemical, turbidity, single point, plate reader. Protein disulfide-isomerase (Homo sapiens), P07237. PDI insulin aggregation turbidity, A650, 90 min. inhibition, % at 10 µM. 0.052% of 350,000 active. AID 588391, 2011;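 active = mean inhibition across replicates of 30% or more, whatever share of single replicates reach that level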
# RAD52 inh: RAD52 DNA annealing inhibitors, primary screen, biochemical, FRET, single point, set 2 | inhibition, % at 18.7 µM | AID 651710, 2012 | recombinant RAD52 DNA annealing, FRET fluorescence | 0.46% of 360,000 active | DNA repair protein RAD52 homolog (Homo sapiens), P43351;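 active = every replicate showing at least 50% inhibition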
# Target sequence (P43351 whole entry, looked up): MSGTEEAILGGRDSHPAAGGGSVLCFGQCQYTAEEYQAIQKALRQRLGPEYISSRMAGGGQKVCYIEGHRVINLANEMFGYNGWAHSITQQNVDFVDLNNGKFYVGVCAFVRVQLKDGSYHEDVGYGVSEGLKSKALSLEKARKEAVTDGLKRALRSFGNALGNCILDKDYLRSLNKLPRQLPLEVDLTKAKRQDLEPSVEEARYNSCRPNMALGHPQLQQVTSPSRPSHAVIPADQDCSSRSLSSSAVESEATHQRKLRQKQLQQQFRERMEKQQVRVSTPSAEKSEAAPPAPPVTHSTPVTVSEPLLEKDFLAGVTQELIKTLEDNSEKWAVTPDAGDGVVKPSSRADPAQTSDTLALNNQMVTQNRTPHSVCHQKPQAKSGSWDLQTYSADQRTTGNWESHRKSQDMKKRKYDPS
# RAD54 inh: inhibitors of human RAD54 branch migration, primary screen, biochemical, fluorescence, single point; DNA repair and recombination protein RAD54-like (Homo sapiens), Q92698; 0.14% of 360,000 active; inhibition, % at 10.4 µM; RAD54 Holliday junction branch migration, FAM/BHQ fluorescence;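 active = mean normalized replicate activity at least 40 and at least half of replicates scoring 40 or more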;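 also: 0% = median of neutral control wells and 100% = median of positive control wells; inhibitors cause a drop in the FAM fluorescence signal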
# ERp5 inh: inhibitors of ERp5-driven insulin aggregation, primary screen, biochemical, turbidity, absorbance 650 nm, single point; inhibition, % at 9.99 µM; 0.05% of 350,000 active; 90 min; AID 651711, 2012;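 active = mean replicate inhibition above about 25%, with every replicate also reaching it, limit read from the data, passing the limit was not always enough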
# CAL PDZ FP-2: untagged CAL PDZ binding inhibitors, primary screen, biochemical, fluorescence polarization, HTS; Golgi-associated PDZ and coiled-coil motif-containing protein (Homo sapiens), Q9HD26; purified CAL PDZ, TMR-peptide fluorescence polarization, 1 h; inhibition, % at 24.9 µM; 0.92% of 300,000 active; AID 602252, 2012;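 active = mean inhibition of at least 30% with at least half of replicates also reaching 30%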;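 also: 0% = DMSO neutral control and 100% = excess unlabeled competitor peptide PRC23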
# Numbers without * were called inactive; . = not tested or not shown; + = active, no number.
SMILES,CAL PDZ FP-1,PDI turbidity,RAD52 inh,RAD54 inh,ERp5 inh,CAL PDZ FP-2
COC(=O)c1ccccc1SCC(=O)Nc1ccc(N2CCOCC2)cc1,-2,2,-12,3,13,64*
C[C@@H]1CCCCO[C@@H](CN(C)Cc2ccc3c(c2)OCO3)[C@@H](C)CN([C@H](C)CO)C(=O)c2cc(NS(=O)(=O)c3ccc(Cl)cc3)ccc2O1,.,.,31,-4,-4,.
C=CCNC(=O)[C@@H]1[C@H]2C(=O)O[C@H](c3ccccc3)[C@H](c3ccccc3)N2[C@H](c2ccc(O)cc2)[C@@]12C(=O)N(C(=O)OCCOC)c1ccc(C#Cc3ccc(OC)cc3)cc12,.,.,-9,2,-10,.
O=C(NCc1cccc(F)c1)C1CCC(=O)N(C2CCCC2)C1 (centres undefined),0,13,5,-18,5,84*
O=C(O)Cc1sc(-c2ccc(Cl)cc2)nc1-c1ccccc1,-1,1,.,-9,.,54*
O=C(NCc1cccc(Cl)c1)C1CCC(=O)N(CCCN2CCCC2=O)C1 (centres undefined),0,-14,-7,-13,0,70*
COc1ccc(S(=O)(=O)N(C)C[C@@H]2Oc3ccc(NC(=O)c4ccncc4)cc3C(=O)N([C@H](C)CO)C[C@@H]2C)cc1,.,.,-6,8,64*,.
COc1ccc(NC(=O)Nc2ccc3c(c2)C(=O)N([C@H](C)CO)C[C@@H](C)[C@@H](CN(C)C(=O)CCC(F)(F)F)OCCCC[C@H](C)O3)cc1,.,.,0,5,0,.
CCn1c(SCC(=O)NCc2ccco2)nc2cccnc21,.,-5,-23,3,-6,-1
O=C(COC(=O)CCN1C(=O)c2ccccc2C1=O)Nc1ccc(S(=O)(=O)N2CCCC2)cc1,-3,0,.,4,.,1
COc1cccc(S(=O)(=O)N[C@@H]2C=C[C@H](CC(=O)NC3Cc4ccccc4C3)O[C@H]2CO)c1,.,.,0,-2,-1,.
O=C(Nc1cc(Cl)ccn1)C1CCN(S(=O)(=O)c2cccs2)CC1,0,-8,.,-8,.,33*
CCc1ccc(N2C(=O)CC(N3CCN(Cc4ccc5c(c4)OCO5)CC3)C2=O)cc1 (centres undefined),-1,-3,-11,.,1,85*
C#CCOCCOCCOCCNc1nc(N2CCN(C(=O)CCCCCCCCCCNC(=O)Cn3cc(CCCCCN)nn3)CC2)nc(N2CCN(C(=O)CCCCCCCCCCNC(=O)Cn3cc(C[C@@H](C)O)nn3)CC2)n1,-2,22,52*,0,7,-3
Cc1ccc(C2C(=O)N(C3CCC(C)CC3)CC(=O)N2C2CCCC2)cc1 (centres undefined),0,-2,.,9,.,13
CCOc1ccc(C2NCCc3cc(OC)c(OC)cc32)cc1OC (centres undefined),-2,3,-10,-1,1,-5
O=C(NCC1CCCO1)C1CCN(C2CCN(Cc3ccco3)CC2)CC1 (centres undefined),-3,-16,-13,-9,1,-3
CC(=O)NC1C(=O)N(CCN2CCOCC2)c2ccc(C)cc21 (centres undefined),40,1,.,.,.,64*
Cn1nc(C(=O)Nc2nc(-c3ccccn3)cs2)c2ccccc2c1=O,-2,-2,-1,-2,1,85*
Cc1cc([N+](=O)[O-])nn1CC(=O)N(C)C1CCCCC1,-1,4,-24,1,3,54*
COc1cccc(S(=O)(=O)N(C)C[C@@H]2Oc3ncccc3C(=O)N([C@H](C)CO)C[C@@H]2C)c1,.,.,-4,2,-9,.
NS(=O)(=O)c1cccc(NC(=O)COC(=O)CCC2CCCC2)c1,0,16,-8,-7,3,85*
CC(C)c1cn(CC[C@@H]2CC[C@H](NS(=O)(=O)c3ccc(Cl)cc3)[C@H](CO)O2)nn1,.,.,-11,-6,0,.
C[C@@H]1CN([C@@H](C)CO)S(=O)(=O)c2ccc(Br)cc2O[C@@H]1CN(C)C,.,.,9,-10,-8,.
C=C(C)CCC(C)N1CCC(n2nccc2NC(=O)CCCc2ccccc2)CC1 (centres undefined),1,8,-52,-3,5,42*
SMILES,CAL PDZ FP-1,PDI turbidity,RAD52 inh,RAD54 inh,ERp5 inh,CAL PDZ FP-2
CN(C)CC#Cc1ccc([C@H]2[C@@H](CO)N3CCCCN(CC4CC4)C[C@H]23)cc1,.,.,67*,1,9,.
Cc1ccc(S(=O)(=O)Nc2ccc3c(c2)CC(=O)N([C@H](C)CO)C[C@H](C)[C@@H](CN(C)Cc2ccc(-c4ccccc4)cc2)O3)cc1,.,.,67*,3,-10,.
COc1ccc(CN(C)C[C@H]2Oc3ccc(NC(=O)Nc4ccc5c(c4)OCO5)cc3C(=O)N([C@H](C)CO)C[C@@H]2C)cc1,.,.,2,15,-3,.
FC(F)(F)c1ccccc1NC(=S)N1CCCC1,-1,-4,-7,-3,1,50*
Cc1cc(C)n2c(SCc3ccc(Br)cc3)nnc2n1,.,1,-3,-4,2,.
c1cc2c3c(cccc3c1)C(N1CCCCCC1)=N2,0,5,.,18,.,0
CCN(CC)CCNc1ccnc2cc(Cl)ccc12,-2,-8,16,39,5,-1
C[C@@H]1CN([C@H](C)CO)C(=O)c2cccc(NC(=O)Nc3ccc4c(c3)OCO4)c2O[C@H]1CN(C)Cc1ccc(Oc2ccccc2)cc1,.,.,1,2,32*,.
Cc1noc(C)c1NC(=O)N(C)C[C@@H]1Oc2ccc(N(C)C)cc2C(=O)N([C@H](C)CO)C[C@H]1C,.,.,2,1,-3,.
Cc1ccc(N2CC(C(=O)Nc3ccc(N(C)C)cc3)CC2=O)cc1C (centres undefined),1,3,.,-12,.,60*
COCC#Cc1cnc2c(c1)C(=O)N([C@H](C)CO)C[C@@H](C)[C@@H](CN(C)C(=O)c1ccc3c(c1)OCO3)O2,.,.,-3,2,-4,.
Cc1ccccc1/C(N)=N/OC(=O)N1c2ccccc2Sc2ccccc21,-1,1,.,-7,.,0
COc1ccc(S(=O)(=O)Nc2ccc3c(c2)C(=O)N([C@@H](C)CO)C[C@H](C)[C@@H](CN(C)S(=O)(=O)c2cn(C)cn2)OCCCC[C@H](C)O3)cc1,.,.,3,9,0,.
COC(=O)c1ccc(CSc2nnc3nc(C)cc(C)n23)cc1,-1,0,-17,.,-5,33*
O=C(NCC[C@H]1CC[C@H](NS(=O)(=O)c2ccc(Cl)cc2)[C@H](CO)O1)c1ccccc1F,.,.,-7,4,-3,.

# High-throughput results (PubChem BioAssay)
